Laboratory results published in article PMC5634022 (Journal of Insect Science, 2014).

Tested on: CarE (carboxylesterase, EC3.1.1.1), final purified
Test: esterase activity, Fast Blue B, Lineweaver-Burk
Format: biochemical, Dendrolimus superans
Details: read-out: K m (mol/liter); 35°C; kcat unit printed as s
Method in brief: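 Carboxylesterase from sixth-instar larval tissue homogenate, purified at 4°C by ammonium sulfate precipitation, Sephadex G-25, DEAE-52 and hydroxyapatite chromatography. Enzyme incubated 10 min at 35°C with α- or β-naphthyl acetate at five concentrations (0.1875–3.0 × 10^-4 mol/liter). Stopped with SDS/Fast Blue B; read at 600 nm. Km and Vmax from Lineweaver–Burk plots. Kcat from SDS-PAGE molecular weight and Vmax.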

CC(=O)Oc1ccc2ccccc2c1 [β-NA] showed a Km of 0.000162 mol/L.
